Measured values from ChEMBL document CHEMBL1250515, “4-(3-Halo/amino-4,5-dimethoxyphenyl)-5-aryloxazoles and -N-methylimidazoles that are cytotoxic against combretastatin A resistant tumor cells and vascular disrupting in a cisplatin resistant germ cell tumor model” (J Med Chem, 2010).
Active and inactive are the calls of the source. No cut-off for these calls is given here.

Key:
HL-60 [1] = assay: Cytotoxicity against human HL60 cells after 72 hrs by MTT assay; type: functional, cell-based; conditions: HL-60, 72 h
Summary of the method: (§1)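 MTT read-out. HL-60 seeded at 5 × 10⁵/mL and adherent lines at 5 × 10⁴/mL, precultured 24 h, then exposed to compounds for 72 h at 37 °C, 5% CO₂. MTT final 0.05% (HL-60, 518A2) or 0.1% (others), 2 h. Formazan dissolved in SDS/DMSO/acetic acid; A570 minus A630. Quadruplicates; viability relative to controls; IC50 from four-parameter Hill fit.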

HT-29 = assay: Cytotoxicity against human HT-29 cells after 72 hrs by MTT assay; type: functional, cell-based; conditions: HT-29, 72 h; summary of the method: as §1
HL-60 [2] = assay: Induction of apoptosis in human HL60 cells assessed as ROS production at 50 uM after 24 hrs by NBT reduction assay relative to control; type: functional
HL-60 [3] = assay: Induction of apoptosis in human HL60 cells assessed as intact mitochondria at 5 uM after 72 hrs relative to control; type: functional
[4] = Cytotoxicity against human 518A2 cells after 72 hrs by MTT assay; type: functional, cell-based; conditions: 518A2, 72 h; summary of the method: as §1
518A2 [5] = assay: Induction of apoptosis in human 518A2 cells assessed as ROS production at 50 uM after 24 hrs by NBT reduction assay relative to control; type: functional
518A2 [6] = assay: Induction of apoptosis in human 518A2 cells assessed as intact mitochondria at 5 uM after 72 hrs relative to control; type: functional
[7] = Cytotoxicity against human vinblastine-resistant KBV1 cells after 72 hrs by MTT assay; type: functional, cell-based; conditions: KB-V1, 72 h; summary of the method: as §1
[8] = Cytotoxicity against human multidrug-resistant MCF7/Topo cells after 72 hrs by MTT assay; type: functional, cell-based; summary of the method: as §1
Mus musculus [9] = assay: Toxicity in human 1411HP cells xenografted mouse at 20 mg/kg, ip qd for 2 days; type: organism-based; design: dose 20 mg/kg, route intraperitoneal
Summary of the method: (§2)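 Subcutaneous flank xenografts were grown from 10 million 1411HP cells in 150 μL PBS. Two mice with tumors of ~2.5 cm³ were dosed ip at 20 mg/kg on 2 consecutive days. Tumor volume was measured by caliper as a² × b × 0.5. Body weight was recorded twice weekly, and daily during therapy.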

1411HP [10] = assay: Antitumor activity against human 1411HP cells xenografted in mouse assessed as intratumoral hemorrhage at 30 mg/kg, ip after 24 hrs; type: functional, organism-based; design: dose 30 mg/kg
Summary of the method: (§3)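 Mice carried subcutaneous left-flank xenografts from 10 million 1411HP cells in 150 μL PBS. After 4 weeks, two mice with tumors of ~1 cm³ received a single ip dose of 30 mg/kg. Tumors were inspected for swelling and hemorrhage after 24 h. Body weight was recorded twice weekly, and daily during therapy.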

Mus musculus [11] = assay: Toxicity in human 1411HP cells xenografted mouse at 20 mg/kg, ip administered on day 16/17 and 35/36; type: organism-based; design: dose 20 mg/kg, route intraperitoneal; conditions: in vivo
Mus musculus [12] = assay: Toxicity in human 1411HP cells xenografted mouse at 30 mg/kg, ip; type: organism-based; design: dose 30 mg/kg, route intraperitoneal; conditions: in vivo; summary of the method: as §3
1411HP [13] = assay: Antitumor activity against human 1411HP cells xenografted in mouse assessed as prolonged periods of stabilization at 20 mg/kg, ip administered on day 16/17 and 35/36; type: functional, organism-based; design: dose 20 mg/kg
HL-60 [14] = assay: Induction of apoptosis in human HL60 cells at 10 uM after 16 hrs by TUNEL assay; type: functional
Gallus gallus [15] = species: Gallus gallus; assay: Antiangiogenic activity in vascular system of fertilized chicken embryo assessed as complete degradation of vascular system after 3 days by CAM assay; type: functional, tissue-based
1411HP [16] = assay: Antitumor activity against human 1411HP cells xenografted in mouse assessed as swelling of tumor at 30 mg/kg, ip after 24 hrs; type: functional, organism-based; design: dose 30 mg/kg; summary of the method: as §3
1411HP [17] = assay: Antitumor activity against human 1411HP cells xenografted in mouse assessed as slow regrowth of tumor at 20 mg/kg, ip qd for 2 days; type: functional, organism-based; design: dose 20 mg/kg; summary of the method: as §2
[18] = Inhibition of tubulin polymerization by fluorescence-based assay; conditions: TDE = time-dependent effect
Summary of the method: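 Purified tubulin polymerization kit, fluorescence-based; polymerization followed as relative fluorescence units at excitation 360 nm and emission 465 nm. Compounds and reference agents tested at 3 μM. Four to five independent experiments.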

1411HP [19] = assay: Antitumor activity against human 1411HP cells xenografted in mouse assessed as tumor regression at 20 mg/kg, ip administered on day 16/17 and 35/36; type: functional, organism-based; design: dose 20 mg/kg
[20] = Cytotoxicity against human cisplatin-resistant 1411HP cells after 96 hrs by SRB assay; type: functional, cell-based
Summary of the method: (§4)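 Germ cell tumor lines seeded on day 0 at densities ensuring exponential growth, exposed from day 1 to drug at 0.001–10 μM in medium. Surviving cells relative to untreated controls read on day 5 by sulforhodamine B colorimetric assay (96 h exposure). IC50 from four-parameter Hill fit of concentration-response curves.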

1411HP [21] = assay: Antitumor activity against human 1411HP cells xenografted in mouse assessed as tumor regression at 20 mg/kg, ip qd for 2 days; type: functional, organism-based; design: dose 20 mg/kg; summary of the method: as §2
Gallus gallus [22] = species: Gallus gallus; assay: Antiangiogenic activity in vascular system of fertilized chicken embryo assessed as vessel shrinkage after 24 hrs by CAM assay; type: functional, tissue-based
[23] = Cytotoxicity against human H12.1 cells after 96 hrs by SRB assay; type: functional, cell-based; summary of the method: as §4
Mus musculus [24] = assay: Toxicity in human 1411HP cells xenografted mouse assessed as body weight change at 20 mg/kg, ip administered on day 16/17 and 35/36; type: organism-based; design: dose 20 mg/kg, route intraperitoneal; conditions: in vivo
1411HP [25] = assay: Antitumor activity against human 1411HP cells xenografted in mouse assessed as slow regrowth of tumor at 30 mg/kg, ip single dose

## COc1ccc(-c2c(-c3cc(N)c(OC)c(OC)c3)ncn2C)cc1F.Cl
HL-60 [1]
  IC50: > 10000 nM
HT-29
  IC50: > 50000 nM
HL-60 [2]
  Activity: 1.2%
HL-60 [3]
  Activity: 90%
[4]
  IC50: > 10000 nM
518A2 [5]
  Activity: 1.4%
518A2 [6]
  Activity: 98%

## COc1ccc(-c2c(-c3cc(Br)c(OC)c(OC)c3)ncn2C)cc1F.Cl
HL-60 [1]
  IC50: 9700 nM
HT-29
  IC50: 510 nM
HL-60 [2]
  Activity: 1.4%
HL-60 [3]
  Activity: 60%
[4]
  IC50: 66 nM
518A2 [5]
  Activity: 3.9%
518A2 [6]
  Activity: 89%

## COc1ccc(/C=C\c2cc(OC)c(OC)c(OC)c2)cc1O [COMBRETASTATIN A4]
HL-60 [1]
  IC50: 0.1 nM
HT-29
  IC50: 3600 nM
[4]
  IC50: 18 nM
[7]
  IC50: 0.4 nM
[8]
  IC50: 500 nM

## COc1ccc(-c2c(-c3cc(Cl)c(OC)c(OC)c3)ncn2C)cc1N.Cl.Cl
Mus musculus [9]
  Activity: Non-toxic
HL-60 [1]
  IC50: 0.2 nM
1411HP [10]
  Activity: Active
Mus musculus [11]
  Activity: Non-toxic
HT-29
  IC50: 0.06 nM
Mus musculus [12]
  Activity: Non-toxic
1411HP [13]
  Activity: Active
HL-60 [14]
  Activity: 60%
HL-60 [2]
  Activity: 1.8%
Gallus gallus [15]
  Activity: Active
1411HP [16]
  Activity: Active
HL-60 [3]
  Activity: 65%
1411HP [17]
  Activity: Active
[18]
  inhibition: tde
1411HP [19]
  Activity: Active
[20]
  IC50: 60 nM
1411HP [21]
  Activity: Active
Gallus gallus [22]
  Activity: Active
[4]
  IC50: 62 nM
[7]
  IC50: 400 nM
[8]
  IC50: 320 nM
[23]
  IC50: 30 nM
518A2 [5]
  Activity: 4.4%
Mus musculus [24]
  Activity: Non-toxic
518A2 [6]
  Activity: 80%

## COc1cc(-c2ncn(C)c2-c2ccc(N(C)C)cc2)cc(Br)c1OC.Cl
HL-60 [1]
  IC50: 0.2 nM
HT-29
  IC50: 4.3 nM
HL-60 [2]
  Activity: 1.6%
HL-60 [3]
  Activity: 63%
[4]
  IC50: 860 nM
518A2 [5]
  Activity: 6.7%
518A2 [6]
  Activity: 82%

## COc1ccc(-c2c(-c3cc(OC)c(OC)c(OC)c3)ncn2C)cc1N
HL-60 [1]
  IC50: > 100000 nM
HT-29
  IC50: 64 nM
HL-60 [2]
  Activity: 2.2%
HL-60 [3]
  Activity: 74%
[4]
  IC50: > 100000 nM
[7]
  IC50: 300 nM
[8]
  IC50: > 10000 nM
518A2 [5]
  Activity: 1.5%
518A2 [6]
  Activity: 87%

## COc1cc(-c2ncoc2-c2ccc(N(C)C)cc2)cc(N)c1OC.Cl
HL-60 [1]
  IC50: 0.9 nM
HT-29
  IC50: > 15000 nM
HL-60 [2]
  Activity: 1.4%
HL-60 [3]
  Activity: 62%
[4]
  IC50: 110 nM
518A2 [5]
  Activity: 3.3%
518A2 [6]
  Activity: 82%

## COc1ccc(-c2ocnc2-c2cc(N)c(OC)c(OC)c2)cc1N.Cl
HL-60 [1]
  IC50: 3.8 nM
HT-29
  IC50: 57 nM
HL-60 [14]
  Activity: 60%
HL-60 [2]
  Activity: 1.5%
Gallus gallus [15]
  Activity: inactive
HL-60 [3]
  Activity: 62%
Gallus gallus [22]
  Activity: inactive
[4]
  IC50: 2 nM
[7]
  IC50: 0.01 nM
[8]
  IC50: 1.23 nM
518A2 [5]
  Activity: 3.5%
518A2 [6]
  Activity: 85%

## COc1cc(-c2ncn(C)c2-c2ccc(N(C)C)cc2)cc(Cl)c1OC.Cl
HL-60 [1]
  IC50: 0.02 nM
HT-29
  IC50: 0.2 nM
HL-60 [2]
  Activity: 2.4%
HL-60 [3]
  Activity: 61%
[4]
  IC50: 2300 nM
518A2 [5]
  Activity: 6%
518A2 [6]
  Activity: 80%

## COc1ccc(-c2c(-c3cc(Br)c(OC)c(OC)c3)ncn2C)cc1N.Cl.Cl
HL-60 [1]
  IC50: 0.1 nM
1411HP [10]
  Activity: Active
HT-29
  IC50: 0.02 nM
HL-60 [14]
  Activity: 60%
HL-60 [2]
  Activity: 1.5%
Gallus gallus [15]
  Activity: inactive
1411HP [25]
  Activity: Active
1411HP [16]
  Activity: Active
HL-60 [3]
  Activity: 66%
[18]
  inhibition: tde
[20]
  IC50: 54 nM
Gallus gallus [22]
  Activity: inactive
[4]
  IC50: 6.4 nM
[7]
  IC50: 200 nM
[8]
  IC50: 340 nM
[23]
  IC50: 22 nM
518A2 [5]
  Activity: 3.8%
518A2 [6]
  Activity: 80%

## COc1ccc(-c2c(-c3cc(N)c(OC)c(OC)c3)ncn2C)cc1O.Cl
HL-60 [1]
  IC50: 4600 nM
HT-29
  IC50: > 100000 nM
HL-60 [2]
  Activity: 1.1%
HL-60 [3]
  Activity: 76%
[4]
  IC50: 2800 nM
518A2 [5]
  Activity: 1.8%
518A2 [6]
  Activity: 94%

## COc1cc(-c2ncn(C)c2-c2ccc3c(Cl)cn(C)c3c2)cc(N)c1OC.Cl
HL-60 [1]
  IC50: 0.04 nM
HT-29
  IC50: 14 nM
HL-60 [2]
  Activity: 1.6%
HL-60 [3]
  Activity: 60%
[4]
  IC50: 3100 nM
[7]
  IC50: 160 nM
[8]
  IC50: 3.8 nM
518A2 [5]
  Activity: 6.4%
518A2 [6]
  Activity: 77%

## COc1ccc(-c2c(-c3cc(Cl)c(OC)c(OC)c3)ncn2C)cc1F.Cl
HL-60 [1]
  IC50: > 10000 nM
HT-29
  IC50: 530 nM
HL-60 [2]
  Activity: 1.6%
HL-60 [3]
  Activity: 55%
[4]
  IC50: 400 nM
518A2 [5]
  Activity: 4.8%
518A2 [6]
  Activity: 84%
